BAP1 block: human BAP1 deubiquitinase inhibition. recombinant BAP1, Ub-AMC hydrolysis fluorescence kinetic; hits give low values. hit rate 0.48% among 72,000. calls only at 20 µM. AID 436. Q92560;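 active = activity remaining at or below 50% of control, provided the compound also passes the data quality filters; inactive = the rest, including low values that fail the filters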
Hsp90 inh: displaces geldanamycin probe from tumor Hsp90; P07900; NCI-N417 lysate Hsp90, Cy3B-geldanamycin FP displacement; inhibition, % at 30 µM; hit rate 0.35% among 64,000;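 active = inhibition above 50%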
Ec RNAP inh: blocks E. coli RNA polymerase transcription | hit rate 0.2% among 62,000 | fluorescence transcription assay | P0A8V2 | inhibition, %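 (tested at 10 µM)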; in the data active = inhibition above about 20%
Target sequence (P0A8V2 whole entry, looked up): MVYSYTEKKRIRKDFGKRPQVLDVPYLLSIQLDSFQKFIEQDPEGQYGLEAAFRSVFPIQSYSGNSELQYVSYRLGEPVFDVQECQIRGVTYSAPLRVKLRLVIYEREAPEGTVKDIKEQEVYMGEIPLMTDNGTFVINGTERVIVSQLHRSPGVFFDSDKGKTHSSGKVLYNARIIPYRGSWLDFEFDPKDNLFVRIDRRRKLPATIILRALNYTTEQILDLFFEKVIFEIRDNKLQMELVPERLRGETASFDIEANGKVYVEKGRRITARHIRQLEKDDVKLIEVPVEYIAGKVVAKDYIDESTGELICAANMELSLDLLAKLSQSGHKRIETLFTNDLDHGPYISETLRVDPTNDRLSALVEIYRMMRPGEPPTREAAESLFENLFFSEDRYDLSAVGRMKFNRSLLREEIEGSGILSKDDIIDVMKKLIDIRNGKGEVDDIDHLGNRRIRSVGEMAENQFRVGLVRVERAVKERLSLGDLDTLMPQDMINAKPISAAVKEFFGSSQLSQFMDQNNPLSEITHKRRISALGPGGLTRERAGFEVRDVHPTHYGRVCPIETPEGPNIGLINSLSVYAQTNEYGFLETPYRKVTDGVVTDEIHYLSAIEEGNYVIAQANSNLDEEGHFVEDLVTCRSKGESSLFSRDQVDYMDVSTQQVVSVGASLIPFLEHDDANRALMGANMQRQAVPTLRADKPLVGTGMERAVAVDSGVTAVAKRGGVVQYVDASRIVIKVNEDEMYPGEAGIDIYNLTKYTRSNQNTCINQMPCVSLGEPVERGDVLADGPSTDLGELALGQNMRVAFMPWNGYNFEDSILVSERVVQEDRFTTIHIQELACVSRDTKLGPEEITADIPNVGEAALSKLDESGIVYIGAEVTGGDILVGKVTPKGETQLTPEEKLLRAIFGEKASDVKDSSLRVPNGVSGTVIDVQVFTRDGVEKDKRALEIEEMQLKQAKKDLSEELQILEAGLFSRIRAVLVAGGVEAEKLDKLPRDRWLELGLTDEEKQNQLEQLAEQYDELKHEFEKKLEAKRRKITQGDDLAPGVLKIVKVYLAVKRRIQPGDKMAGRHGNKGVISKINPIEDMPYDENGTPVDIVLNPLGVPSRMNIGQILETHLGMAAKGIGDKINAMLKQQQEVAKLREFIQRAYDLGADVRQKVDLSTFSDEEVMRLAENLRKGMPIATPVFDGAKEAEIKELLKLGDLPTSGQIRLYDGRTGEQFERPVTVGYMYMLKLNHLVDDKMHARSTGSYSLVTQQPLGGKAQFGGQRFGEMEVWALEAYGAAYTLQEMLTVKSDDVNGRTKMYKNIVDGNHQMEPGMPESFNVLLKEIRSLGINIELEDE
Ecoli tolC: growth inhibitors of E. coli BW25113 tolC mutant; hit rate 2.2% among 65,000; OD615; growth inhibition, % at 10 µM (by protocol);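 active = growth inhibition at or above a cutoff equal to the mean over every tested compound plus 3 SD, cut at about 60% in these data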;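 also: growth measured after 20 h incubation at 37 °C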
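signal = optical density read at 615 nm | test system = E. coli ΔtolC::kan strain BW25113 | timing = 20 h compound exposure of bacteria at 37 °C | buffer or medium = LB medium plus 50 µg/mL kanamycin | compound dosing = 10 µM final, single dose | evaluation = % inhibition of E. coli growth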
Cdc25B inh: human M-phase inducer phosphatase 2 inhibition; recombinant Cdc25B, OMFP fluorescence Ex485/Em525; inhibition, %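 (compounds tested at 10 µM final in the well)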; P30305; hit rate 0.1% among 65,000; in the data active = inhibition above about 50%
DUSP1 inh: blocks human MKP-1 phosphatase activity. recombinant MKP-1, OMFP hydrolysis fluorescence. inhibition, %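 (compounds tested at a single concentration somewhere between 10 and 100 µM)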. hit rate 0.15% among 65,000;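 active = inhibition above about 50%, limit read from the data; inconclusive = inhibition over screen mean plus 3 SD, below that limit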
Hits are given with their value; n = inactive; u = inconclusive; x = no result given; + = active, no number. Compounds with a hit are over-represented: about 2.9% of the library has one in this group of screens.

SMILES	BAP1 block	Hsp90 inh	Ec RNAP inh	Ecoli tolC	Cdc25B inh	DUSP1 inh
CN1CCN(Cc2cc(COCc3ccccc3)c3cccnc3c2O)CC1	n	n	n	n	n	n
COc1ccc(-c2[nH]ncc2-c2ccc3c(c2)OCCO3)c(O)c1	n	n	n	98.4	n	n
O=C(Nc1nnc(-c2ccccc2)o1)c1nc2ccccc2s1	n	n	n	73	n	n
CCOC(=O)c1c(C)[nH]c(C(=O)CSc2nnc3sc4ccccc4n23)c1C	n	x	x	x	x	x
COc1cc(-c2c(C#N)c(N)nc3c2c(C)nn3-c2ccc(C)c(C)c2)cc(OC)c1OC	n	n	n	n	n	n
O=C(OCCCN1C(=O)c2ccccc2C1=O)C(Cc1ccccc1)N1C(=O)c2ccccc2C1=O (stereo not drawn)	n	x	x	x	x	x
CCCc1cc(=O)oc2cc(OC(C)=O)cc(OC(C)=O)c12	n	x	x	x	x	x
CCc1ccc(C(=O)Nc2ccc(C(=O)O)cc2)cc1	n	x	x	x	x	x
CC1CC(C)CN(S(=O)(=O)c2ccc(C(=O)Nc3nc(-c4ccccc4)cs3)cc2)C1 (stereo not drawn)	n	x	x	x	x	x
Cc1cccc(-c2noc(CN(C(=O)c3ccc(Br)o3)C(C)C)n2)c1	n	n	n	62.7	n	n
O=C(CN1CCN(c2nc(-c3ccc(F)cc3)cs2)CC1)NCc1ccc2c(c1)OCO2	n	n	n	80	n	n
Cc1ccc(C(=O)Nc2ccc(I)cc2)cc1S(=O)(=O)N1CCOCC1	n	x	x	x	x	x
c1ccc2c(c1)oc1c(N3CCN(Cc4ccc5c(c4)OCO5)CC3)ncnc12	n	n	n	100.0	n	n
CN(C)c1ccc(C=Nc2sc3c(c2C#N)CCCC3)cc1	n	x	x	x	x	x
Brc1ccc(-c2noc(COc3ccc4c(c3)CCC4)n2)o1	n	n	n	n	n	n
CC(C)C(c1nnnn1C1CCCC1)N1c2ccccc2CC1C (stereo not drawn)	n	n	n	73.9	n	n
CC12CCC(C(=O)N(c3ccc(Br)cc3)C1=O)C2(C)C (stereo not drawn)	n	x	x	x	x	x
O=C(Nc1ccon1)c1cc(-c2ccccc2)nc2ccccc12	n	n	21	n	n	n
Cc1cccc(-c2noc(CCC(=O)Nc3ccccc3)n2)c1	n	n	n	n	n	n
CCCCCC(=O)N1CC2(C)CN(C(=O)CCCCC)CC(C)(C1)C2=O	n	119.9	n	n	n	n
c1coc(CN(Cc2cccs2)Cc2nnnn2C2CCCCC2)c1	n	n	n	95	n	n
O=C(c1cnn2c(C(F)(F)F)cc(-c3ccc(Br)cc3)nc12)N1CCCCCC1	n	x	x	x	x	x
CC(C)N(Cc1nc(-c2ccc(Cl)cc2)no1)C(=O)CCC1CCCC1	n	n	n	71.9	n	n
O=C(C1CCCCC1)N1CCC(c2nc3c(nnn3Cc3ccccc3Cl)c(=O)[nH]2)CC1	n	n	n	n	n	n
O=C(O)CCCCN1Cc2ccccc2C1	n	x	x	x	x	x
SMILES	BAP1 block	Hsp90 inh	Ec RNAP inh	Ecoli tolC	Cdc25B inh	DUSP1 inh
N#Cc1nc(COc2ccc(Br)cc2)oc1N1CCN(Cc2ccccc2)CC1	x	n	n	n	n	n
CCC1CCCCN1S(=O)(=O)c1ccc(C(=O)Nc2nnc(-c3cccs3)o2)cc1 (stereo not drawn)	n	n	n	99	n	n
Cc1onc(-c2c(F)cccc2Cl)c1C(=O)Nc1nc2c(s1)CCCC2	n	n	n	63	n	n
COc1ccc(-c2csc(NCc3ccco3)n2)cc1C	n	n	n	65	n	n
O=C(NCc1cccs1)C(Cc1ccccc1)n1cccc1 (stereo not drawn)	n	n	23	n	n	n
CC(C)CNC(=O)c1nn2c(C(F)(F)F)cc(-c3ccc(Br)cc3)nc2c1Cl	n	x	x	x	x	x
S=C(c1ccc(-c2ccc(Cl)c(Cl)c2)o1)N1CCOCC1	n	n	n	64.6	n	n
Fc1ccc(CNc2nc(-c3ccco3)cc(C(F)(F)F)n2)cc1	x	x	n	61.9	n	n
CCCCn1c(SCC(=O)Nc2nnc(C)s2)nc2c1c(=O)n(C)c(=O)n2C	n	n	31	n	n	n
CCC(c1nnnn1C1CCCCC1)N(Cc1ccco1)Cc1cc2ccc(OC)cc2[nH]c1=O (stereo not drawn)	x	n	n	67.9	n	n

Assay outcomes (PubChem BioAssay)
